Assay results reported in ChEMBL document CHEMBL1137655, “Isoxyl activation is required for bacteriostatic activity against Mycobacterium tuberculosis” (2007).
Values after ≈ are worked out from the molar mass of the structure shown.

What was measured:
[1] = tested on: Mycobacterium tuberculosis H37Rv; assay: Inhibition of Mycobacterium tuberculosis H37Rv recombinant DesA3-mediated unsaturated fatty acid synthesis using Mycobacterium smegmatis MC2155 membrane and partially purified EthA as cofactors assessed as tuberculostearic acid levels relative control; set-up: scale not given: the % may be the effect or the level left
Summary of the method: (§1)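 Cell-free desaturation: 0.5 mg M. smegmatis membrane protein, 3 μg His-tagged DesA3 purified from M. smegmatis, 500 μM palmitoyl-CoA, 1 mM NADPH, ±6 μg purified EthA, ISO 0 or 10 μg/ml final, 25 mM Tris-HCl pH 7.5; 75 min at 30°C; chloroform:methanol extraction, methyl esters, GC relative percentages.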

[2] = tested on: Mycobacterium tuberculosis; assay: Antimycobacterial activity against Mycobacterium tuberculosis isolate Mt103 expressing VV16 plasmid by colorimetric resazurin microtiter assay; type: functional
Summary of the method: (§2)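 Resazurin colorimetric microtiter MIC in 7H9-ADC broth with 2% DMSO at 37°C; strains carry empty pVV16 or pVVethA complementation vector; ISO tested up to 40 μg/ml, highest soluble level.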

[3] = tested on: Mycobacterium tuberculosis H37Rv; assay: Inhibition of Mycobacterium tuberculosis H37Rv recombinant DesA3-mediated unsaturated fatty acid synthesis using Mycobacterium smegmatis MC2155 membrane and partially purified EthA as cofactors assessed as palmitic acid levels relative to control; set-up: scale not given: the % may be the effect or the level left; summary of the method: as §1
[4] = tested on: Mycobacterium tuberculosis H37Rv; assay: Inhibition of Mycobacterium tuberculosis H37Rv recombinant DesA3-mediated unsaturated fatty acid synthesis using Mycobacterium smegmatis MC2155 membrane as cofactor assessed as stearic acid levels relative to control; set-up: scale not given: the % may be the effect or the level left; summary of the method: as §1
[5] = tested on: Mycobacterium tuberculosis H37Rv; assay: Inhibition of Mycobacterium tuberculosis H37Rv recombinant DesA3-mediated unsaturated fatty acid synthesis using Mycobacterium smegmatis MC2155 membrane and partially purified EthA as cofactors assessed as oleic acid levels relative to control; set-up: scale not given: the % may be the effect or the level left; summary of the method: as §1
[6] = tested on: Mycobacterium tuberculosis; assay: Antimycobacterial activity against wild-type Mycobacterium tuberculosis H37Rv ATCC 25618 expressing VV16 plasmid by colorimetric resazurin microtiter assay; type: functional; summary of the method: as §2
[7] = tested on: Mycobacterium tuberculosis H37Rv; assay: Inhibition of Mycobacterium tuberculosis H37Rv recombinant DesA3-mediated unsaturated fatty acid synthesis using Mycobacterium smegmatis MC2155 membrane and partially purified EthA as cofactors assessed as palmitoleic acid levels relative to control; set-up: scale not given: the % may be the effect or the level left; summary of the method: as §1
[8] = tested on: Mycobacterium tuberculosis H37Rv; assay: Inhibition of Mycobacterium tuberculosis H37Rv recombinant DesA3-mediated unsaturated fatty acid synthesis using Mycobacterium smegmatis MC2155 membrane and partially purified EthA as cofactors assessed as stearic acid levels relative to control; set-up: scale not given: the % may be the effect or the level left; summary of the method: as §1
[9] = tested on: Mycobacterium tuberculosis H37Rv; assay: Inhibition of Mycobacterium tuberculosis H37Rv recombinant DesA3-mediated unsaturated fatty acid synthesis using Mycobacterium smegmatis MC2155 membrane as cofactor assessed as tuberculostearic acid levels relative to control; set-up: scale not given: the % may be the effect or the level left; summary of the method: as §1
[10] = tested on: Mycobacterium tuberculosis H37Rv; assay: Inhibition of Mycobacterium tuberculosis H37Rv recombinant DesA3-mediated unsaturated fatty acid synthesis using Mycobacterium smegmatis MC2155 membrane as cofactor assessed as palmitoleic acid levels relative to control; set-up: scale not given: the % may be the effect or the level left; summary of the method: as §1
[11] = tested on: Mycobacterium tuberculosis H37Rv; assay: Inhibition of Mycobacterium tuberculosis H37Rv recombinant DesA3-mediated unsaturated fatty acid synthesis using Mycobacterium smegmatis MC2155 membrane as cofactor assessed as oleic acid levels relative to control; set-up: scale not given: the % may be the effect or the level left; summary of the method: as §1
[12] = tested on: Mycobacterium tuberculosis H37Rv; assay: Inhibition of Mycobacterium tuberculosis H37Rv recombinant DesA3-mediated unsaturated fatty acid synthesis using Mycobacterium smegmatis MC2155 membrane as cofactor assessed as palmitic acid levels relative to control; set-up: scale not given: the % may be the effect or the level left; summary of the method: as §1
[13] = tested on: Mycobacterium tuberculosis; assay: microbe, parasite or virus in culture; settings: H37Rv
[14] = tested on: Mycobacterium tuberculosis; assay: microbe, parasite or virus in culture; settings: Mt103

Structure (SMILES)	Activity [1] [%]	MIC [2] [µg/mL]	Activity [3] [%]	Activity [4] [%]	Activity [5] [%]	MIC [6] [µg/mL]	Activity [7] [%]	Activity [8] [%]	Activity [9] [%]	Activity [10] [%]	Activity [11] [%]	Activity [12] [%]	MIC [13] [µg/mL]	MIC [14] [µg/mL]
CC(C)CCOc1ccc(NC(=S)Nc2ccc(OCCC(C)C)cc2)cc1 [TIOCARLIDE]	42.8	5 (≈ 12.5 µM)	49.8	1	4.4	5 (≈ 12.5 µM)	1.9	1.1	44.7	0.1	0.1	54.1	–	–
CCc1cc(C(N)=S)ccn1 [ETHIONAMIDE]	–	–	–	–	–	–	–	–	–	–	–	–	5 (≈ 30.1 µM)	5 (≈ 30.1 µM)
